# From PubChem BioAssay
# A selection: hits, their analogues and other compounds. The true share with any hit is near 2.2%.
# Mdm2 ligase inh: blocks human Mdm2 ubiquitin ligase activity | cell-based MDM2 ubiquitination luciferase reporter, 2 h; 0 = plate control, 100 = twice control, blank-subtracted | Q00987 | signal enhancement, % at 5 µM | 210,000 tested, 0.11% active;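 active = signal enhancement of 30% or more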;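 also: luminescence tracks abundance of the self-degrading MDM2-luciferase fusion protein; higher signal means inhibition of MDM2 E3 ligase activity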
#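 system = mammalian cells stably expressing self-ubiquitinating, self-degrading MDM2 E3–luciferase fusion | quantity = 2000 cells per well seeded | incubation = 4 h cell settling then 2 h compound exposure, 37 °C | signal = SteadyLite luminescence, 15 min reagent step | benchmarks = plate control and blank wells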
# Hsp70 activator: transcriptional activators of Hsp70. activation, % at 10 µM. 200,000 tested, 0.04% active. HeLa Hsp70 promoter luciferase reporter, luminescence; scaled: vehicle 0, proteasome-inhibitor control 100%;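 active = activation above the mean across all tested compounds plus 3 SD, cutoff set per campaign, cut at about 5.5% in these data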;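 also: 100% = MG132 at 30 µM as the positive control and 0% = DMSO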
# Wee1 stabilizer: human Wee1 degradation inhibition, primary screen. AID 1321. reporter increase, % at 5 µM. 220,000 tested, 1.2% active. P30291. HeLa Luc-Wee1K328M stability, luciferase luminescence; 100% = proteasome inhibitor MG132 effect;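 active = activation above the mean of all tested compounds plus 3 SD, set per screening run, cut at about 8.8% in these data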;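 also: cells exposed to compound for 20 h before luminescence read; 0% = DMSO alone and 100% = MG132 at 30 µM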
# Insulin prom up: MIN6 insulin promoter up-regulation; MIN6 insulin promoter-GFP reporter, high-content imaging; active compounds read high; z-score at 5 µM; 190,000 tested, 0.3% active; AID 1625;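 active = z-score above 3 at 5 µM with at least 500 cells counted in the well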
# Insulin prom inh: TRM-6 insulin promoter activity inhibition; AID 1273; inhibition, % at 2 µM; 130,000 tested, 0.9% active; TRM-6 cells, insulin promoter-eGFP reporter, imaging; reporter expression induced with tamoxifen;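 active = inhibition above the mean plus 3 SD, with well images judged a real hit on visual review, cut at about 60% in these data, passing the limit was not always enough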
# RBBP9 inh: inhibitors of human serine hydrolase RBBP9; AID 1515; inhibition, % at 7.94 µM; recombinant RBBP9, FP-Rh probe fluorescence polarization; O75884; 220,000 tested, 0.2% active;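 active = inhibition above the campaign mean of all tested compounds plus 3 SD, cut at about 14% in these data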;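 also: plate controls were DMSO wells with RBBP9 for no effect and wells lacking RBBP9 protein for full effect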
# Target sequence (O75884 whole entry, looked up): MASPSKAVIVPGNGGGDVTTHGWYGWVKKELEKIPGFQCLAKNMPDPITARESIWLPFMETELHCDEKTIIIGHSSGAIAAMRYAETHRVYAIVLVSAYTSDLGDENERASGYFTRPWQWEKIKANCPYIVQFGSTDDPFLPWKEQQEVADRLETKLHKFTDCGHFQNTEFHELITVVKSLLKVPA
#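 Controls: DMSO-treated enzyme wells and wells lacking RBBP9 | Material: RBBP9 protein | Technique: Fluorescence polarization | Replication: Single well per compound, no replicates | Buffer or medium: Tris-NaCl-Pluronic buffer, pH 8.0 | Timing: 30 min compound preincubation, 45 min probe labeling, 25 °C | Read-out basis: Percent inhibition from mP, scaled between DMSO and no-protein wells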
# * hit, by the source's call; · = no result given.
SMILES,Mdm2 ligase inh,Hsp70 activator,Wee1 stabilizer,Insulin prom up,Insulin prom inh,RBBP9 inh
O=C(Nc1cccnc1)c1cccc(S(=O)(=O)N2CCCCC2)c1,-6,0,-1,0.02,·,3
O=C(NC1CCCCC1)N1CCN(Cc2ccco2)CC1,-15,0,0,-0.42,·,-2
Cc1cc(/C=C2\SC(=S)NC2=O)c(C)n1C,4,0,-2,0.58,-100,-8
COc1ccc(N2CCN(C(=O)CCNS(=O)(=O)c3ccccc3)CC2)cc1,-15,0,-1,-0.62,·,-5
COc1cc2cc(CN(CCCN3CCOCC3)C(=O)Nc3ccccc3F)c(=O)[nH]c2cc1OC,-10,0,9.2*,-0.34,·,-4
CC(C)NC(=O)CSc1nc(N)c(NC(=O)c2ccco2)c(=O)[nH]1,-3,0,-3,-0.39,·,-1
Fc1ccccc1CSc1nc2ccccc2[nH]1,-11,1,1,0.41,74*,-1
Nc1cc(=O)[nH]c(SCC(=O)Nc2ccc3c(c2)CCC3)n1,-7,0,9.6*,0.18,7,1
O=C(N/N=C\c1ccc(Cl)s1)c1cccs1,31*,0,2,-0.36,1,-19
COc1cc(/C=N/n2c(SC)nnc(C(C)(C)C)c2=O)ccc1O,-11,-1,1,0.94,77*,-12
CCOP(=O)(c1ccccc1)C1(O)CCCCC1 (stereo not given),-18,0,-1,·,36,1
CC(O)C(C(=O)OCc1ccc([N+](=O)[O-])cc1)N1C(=O)c2ccccc2C1=O (stereo not given),-7,0,0,-0.25,62*,-2
Cc1cc(C)nc(N2CCCC(C(=O)NCCc3ccc(F)cc3)C2)n1 (stereo not given),-3,0,1,0.15,86*,-3
CCOC(=O)C1(CCCc2ccccc2)CCN(C(=O)CCC2=NNC(=O)CC2)CC1,-11,0,11*,-1.4,·,-13
Cc1oc2c(c1C(=O)Nc1cccc(C(=O)O)c1)CCCC2,-12,0,-2,·,66*,-1
COc1ccc(/C=C/C(=O)c2ccccc2O)cc1,·,0,4,-0.02,23,-8
O=c1c2ccccc2nc(SCc2ccccc2)n1CC1CCCO1 (stereo not given),·,·,3,-1.5,·,0
CCOC(=O)c1nn(-c2ccc(OC)cc2)c(=O)c2c(N)scc12,-14,0,3,-0.29,29,13
NC(=O)C(CC(=O)O)NC(=O)[C@@H]1CCOc2c(I)cc([N+](=O)[O-])cc2C(=O)N[C@@H](CCC(=O)O)C(=O)N[C@@H](CO)C(=O)N1 (stereo not given in full),·,0,8.8*,0.12,45,-6
O=[N+]([O-])CC(=Nc1ccc(F)cc1)N/N=C\c1oc(O)c2ccccc12,·,·,-2,-1.1,·,-4
CC12CCC(c3c(CO)nn(-c4ccccc4)c31)C2(C)C (stereo not given),-12,0,10*,0.84,-25,2
O=C1c2ccccc2-c2nnc(-c3ccc(F)cc3)cc21,-48,0,9.8*,0.81,0,-4
CC1=C/C(=N\NC(=O)c2ccccc2)CC1,-6,0,-1,0.78,36,-7
CSC1=NSC2=NC(=O)/C(=C\c3cccs3)C(=N)N12,2,0,2,0.03,79*,-2
Cc1ccc(S(=O)(=O)Cn2nnnc2CN2CCOCC2)cc1,-5,0,11*,0.79,48,-11
SMILES,Mdm2 ligase inh,Hsp70 activator,Wee1 stabilizer,Insulin prom up,Insulin prom inh,RBBP9 inh
Cc1[nH]nc(Nc2ccc(Br)cc2)c1[N+](=O)[O-],3,·,9.2*,-0.18,·,-4
CCNS(=O)(=O)c1ccc2c3c(cccc13)C(=O)N2,-3,0,-1,-0.81,15,-10
Cc1ccn2cc(C(=O)Nc3nnc(C)s3)nc2c1,-16,0,8.9*,0.08,·,-2
CCCC(C(=O)NC(C)(C)C)N(CC1CCCO1)C(=O)c1snc(C(N)=O)c1N (stereo not given),-6,0,9.4*,1.1,0,8
CCC(Sc1nc2c(cnn2-c2ccc(Cl)cc2)c(=O)[nH]1)C(=O)OC (stereo not given),-21,0,0,1.7,80*,-5
O=C(COc1cccc(F)c1)N1c2ccccc2Sc2ccccc21,6,0,-2,-1.4,79*,-9
CCN(CC)c1nc(OC)nc(-n2nnc(C(C)=O)c2C)n1,·,0,-4,0.26,-8,-4
NC(N)=N/N=C/c1ccc(OCc2ccccc2)cc1,-11,0,-1,-0.4,7,9
CCCCCCc1cc2cc(C(=O)OCC)c(=O)oc2cc1O,-14,·,9.9*,-1.7,·,-8
COc1ccc2cc(CCNC(=O)c3cccs3)c(=O)[nH]c2c1,·,0,9.5*,-0.21,-14,-6
O=C(O)CCc1ccc(-c2ccc(Br)cc2)n1CC(=O)O,34*,0,4,0.12,58,-4
O=C(Nc1cnccn1)c1cccs1,0,0,0,0.31,19,-2
COc1ccc(NC2=C(c3ccc(OC)cc3)C(=O)c3ccccc32)cc1,-6,0,1,·,9,3
COc1ccc(-n2cc(C(=O)Nc3cc([N+](=O)[O-])ccc3OC)c3ccccc3c2=O)cc1,9,0,3,0.16,-16,-2
N#CC[n+]1cc(-c2ccc(Cl)cc2)n2c1CCC2,-4,0,8.9*,0.1,-55,-2
Cc1nn2c(Nc3ccccc3)c3c(nc2c1-c1ccccc1)CCC3,-3,0,-2,-0.06,91*,-7
COC(=O)c1c(C)[nH]c(C(=O)/C=C/c2ccccc2F)c1C,-23,·,-1,-0.18,·,-7
COc1ccc2[nH]c3c(NCCN4CCCCC4)ncnc3c2c1,-20,0,0,-0.94,81*,-5
Cc1cc(Cl)c(S(=O)(=O)Nc2cccc(O)c2)cc1OCC(N)=O,7,1,9.9*,0.06,-62,-7
COc1ccc(S(=O)CC(=O)Nc2ccccc2Cl)cc1 (stereo not given),2,0,9.7*,·,28,2
O=C(NCCN1CCCC1)C1(S(=O)(=O)c2ccc(Cl)cc2)CC1,-3,0,-1,3.1*,-31,-7
CCCNS(=O)(=O)c1ccc(OCC(=O)N2CCCC2)cc1,-7,0,-3,-2.6,·,-7
CCOC(=O)c1ccc(NC(=O)COc2ccc(S(=O)(=O)NC(C)CC)cc2)cc1 (stereo not given),-8,0,1,3.1*,-8,-11
COC(=O)c1ccc(CSc2nc3ccccc3o2)cc1,-84,0,-1,1.1,81*,-4
COCCN1C(=O)c2ccccc2C(C(=O)NCCN(C)C)C1c1ccc(F)cc1 (stereo not given),-15,0,0,-0.37,79*,3
